The source made the active and inactive calls. The calls are words filed in the database; no cut-off is given here.
Legend:
SH-SY5Y = test: Cytotoxicity against SH-SY5Y cells after 48 hrs by MTS assay; type: functional, cell-based; conditions: Homo sapiens
Method in brief: (§1)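 Cells were seeded at 5 × 10^5 per T75 flask and grown to about 80% confluency. Lines were NB (IMR-32, SH-SY5Y, SMS-KCNR, SK-N-SH) or primary human lung fibroblasts (LF1, passage 10). Cells were exposed to 2.5–40 μM drug for 48 hrs and viability was read by MTS. Triplicates were run, and values are mean ± SD of a representative experiment as % viability of untreated cells.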

SK-N-SH = test: Cytotoxicity against human SK-N-SH cells after 48 hrs; type: functional, cell-based; method in brief: as §1
SMS-KCNR [1] = test: Cytotoxicity against SMS-KCNR cells after 48 hrs by MTS assay; type: functional, cell-based; conditions: Homo sapiens; method in brief: as §1
IMR-32 = test: Cytotoxicity against IMR32 cells after 48 hrs by MTS assay; type: functional, cell-based; conditions: Homo sapiens; method in brief: as §1
[2] = Cell cycle arrest in SMS-KCNR cells by accumulation at G0/G1 phase at 3 uM after 24 hrs by flow cytometry; type: functional, cell-based; conditions: Homo sapiens
Method in brief: (§2)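 Cells were plated in 100 mm dishes at 7.5 × 10^5 per dish, left to attach overnight, then exposed to 3.0 μM drug for 12 or 24 hrs. Floating and scraped adherent cells were pooled and fixed in ice-cold 70% ethanol for 30 min. They were stained with 50 μg/mL propidium iodide plus 100 μg/mL RNase, 30 min at 37 °C in the dark. Flow cytometry read 10,000 gated single-cell events per sample. Results are given as % of cells per sub-population, with sub-G0/G1 taken as apoptotic.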

SMS-KCNR [3] = test: Induction of apoptosis in SMS-KCNR cells assessed as increase in caspase 9 activation by Western blotting; type: functional, cell-based; conditions: Homo sapiens
Method in brief: (§3)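 SMS-KCNR cells at about 80% confluency were treated with 3 μM drug for the indicated times, then lysed in NP-40 buffer with protease and phosphatase inhibitors. Lysates (50 μg protein per lane) were run on 12% SDS-PAGE and blotted to PVDF. Blots were blocked in 5% milk and probed overnight at 4 °C with 1:1000 primary antibodies in 5% BSA. Targets were phospho and total JNK, p38 and Akt, pro and active caspase-3, -8 and -9, and cleaved PARP-1, with β-actin as loading control.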

SMS-KCNR [4] = test: Reduction of SMS-KCNR cell viability at 5 uM after 48 hrs in presence of Z-VAD-FM; type: functional, cell-based; conditions: Homo sapiens
Method in brief: (§4)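 SMS-KCNR cells were pre-incubated for 2 hrs with 40 μM caspase inhibitor (Z-VAD-FM, Z-DEVD-FMK, Z-IETD-FMK or Z-LEHD-FMK). Drug was then added at 5.0 μM for 48 hrs and viability measured. Triplicates were run, and values are mean ± SD of a representative experiment as % viability of untreated cells.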

[5] = Cell cycle arrest in SMS-KCNR cells by accumulation at S phase at 3 uM after 24 hrs by flow cytometry; type: functional, cell-based; conditions: Homo sapiens; method in brief: as §2
[6] = target: MAP kinase p38 (Homo sapiens) (UniProt O15264+Q15759+Q16539+P53778); test: Effect on p38 activation in SMS-KCNR cells after 1 hr by Western blotting; type: cell-based; method in brief: as §3
SMS-KCNR [7] = test: Reduction of SMS-KCNR cell viability at 5 uM after 48 hrs in presence of Z-IETD-FMK; type: functional, cell-based; conditions: Homo sapiens; method in brief: as §4
[8] = Cell cycle arrest in SMS-KCNR cells by accumulation at G0/G1 phase at 3 uM after 12 hrs by flow cytometry; type: functional, cell-based; conditions: Homo sapiens; method in brief: as §2
[9] = Induction of apoptosis in SMS-KCNR cells at 3 uM after 12 hrs by flow cytometry; type: functional, Homo sapiens; method in brief: as §2
SMS-KCNR [10] = test: Reduction of SMS-KCNR cell viability at 5 uM after 48 hrs in presence of Z-DEVD-FMK; type: functional, cell-based; conditions: Homo sapiens; method in brief: as §4
SMS-KCNR [11] = test: Inhibition of cell proliferation of SMS-KCNR cells […] after 48 hrs by BrdU assay; type: functional, cell-based; conditions: Homo sapiens
Method in brief: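 SMS-KCNR cells were plated at 5 × 10^3 per well, attached overnight, and treated with 300 nM–5 μM drug for 48 hrs. BrdU (10 μM final) was added for a further 6 hrs. Fixed cells were incubated with anti-BrdU–peroxidase for 2 hrs at 37 °C, developed with TMB, stopped with sulfuric acid, and read at 450 nm after blank subtraction. Triplicates were run, expressed as % of untreated absorbance.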

SMS-KCNR [12] = test: Induction of apoptosis in SMS-KCNR cells assessed as increase in caspase 8 activation by Western blotting; type: functional, cell-based; conditions: Homo sapiens; method in brief: as §3
[13] = Induction of apoptosis in SMS-KCNR cells at 3 uM after 24 hrs by flow cytometry; type: functional, Homo sapiens; method in brief: as §2
[14] = Cytotoxicity against lung fibroblast cells after 48 hrs by MTS assay; type: cell-based; conditions: human; method in brief: as §1
SMS-KCNR [15] = test: Reduction of SMS-KCNR cell viability at 5 uM after 48 hrs in presence of Z-LEHD-FMK; type: functional, cell-based; conditions: Homo sapiens; method in brief: as §4
SMS-KCNR [16] = test: Induction of apoptosis in SMS-KCNR cells assessed as increase in caspase 3 activation by Western blotting; type: functional, cell-based; conditions: Homo sapiens; method in brief: as §3
SMS-KCNR [17] = test: Induction of apoptosis in SMS-KCNR cells assessed as increase in PARP1 activation by Western blotting; type: functional, cell-based; conditions: Homo sapiens; method in brief: as §3
SMS-KCNR [18] = test: Effect on JNK activation in SMS-KCNR cells after 1 hr by Western blotting; type: cell-based; conditions: Homo sapiens; method in brief: as §3
[19] = Cell cycle arrest in SMS-KCNR cells by accumulation at G2/M phase at 3 uM after 24 hrs by flow cytometry; type: functional, cell-based; conditions: Homo sapiens; method in brief: as §2
[20] = Cell cycle arrest in SMS-KCNR cells by accumulation at S phase at 3 uM after 12 hrs by flow cytometry; type: functional, cell-based; conditions: Homo sapiens; method in brief: as §2
[21] = Cell cycle arrest in SMS-KCNR cells by accumulation at G2/M phase at 3 uM after 12 hrs by flow cytometry; type: functional, cell-based; conditions: Homo sapiens; method in brief: as §2
[22] = target: RAC-alpha serine/threonine-protein kinase (Homo sapiens) (UniProt P31749); test: Inhibition of AKT in SMS-KCNR cells after 36 hrs by Western blotting; type: cell-based; method in brief: as §3
SMS-KCNR [23] = test: Cytotoxicity against SMS-KCNR cells at 2.5 uM to 5.0 uM after 48 hrs by MTS assay; type: functional, cell-based; conditions: Homo sapiens; method in brief: as §1

RAC-alpha serine/threonine-protein kinase (Homo sapiens), sequence (P31749 whole entry): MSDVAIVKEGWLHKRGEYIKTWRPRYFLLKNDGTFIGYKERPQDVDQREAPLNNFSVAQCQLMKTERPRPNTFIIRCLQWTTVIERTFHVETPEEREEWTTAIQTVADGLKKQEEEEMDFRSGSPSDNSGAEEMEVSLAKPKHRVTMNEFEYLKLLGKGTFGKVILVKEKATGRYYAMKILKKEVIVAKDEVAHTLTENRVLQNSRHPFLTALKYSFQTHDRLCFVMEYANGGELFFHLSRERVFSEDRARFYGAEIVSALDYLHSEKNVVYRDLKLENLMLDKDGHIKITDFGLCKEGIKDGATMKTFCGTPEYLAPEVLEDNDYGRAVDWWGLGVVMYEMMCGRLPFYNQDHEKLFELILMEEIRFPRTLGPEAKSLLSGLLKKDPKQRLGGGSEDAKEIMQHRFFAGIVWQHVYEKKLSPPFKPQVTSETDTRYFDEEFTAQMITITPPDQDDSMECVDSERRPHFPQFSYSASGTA

In the case of `S=C=NCCc1c[nH]c2ccc(OCc3ccccc3)cc12`, the Activity (SH-SY5Y) is reported as “Dose-dependent effect”, the IC50 (SK-N-SH) is reported as less than 2500 nM and the Activity (SMS-KCNR [1]) is reported as “Dose-dependent effect”. For the same molecule, the Activity (IMR-32) was “Dose-dependent effect”.
With `Cc1cccc2c(CCN=C=S)c[nH]c12` the Activity (SH-SY5Y) was “Dose-dependent effect”, the Activity [2] was 68.9% and the Activity (SMS-KCNR [3]) was “Active”. For the same molecule, the Activity (SMS-KCNR [4]) was “Active”, the Activity [5] was 6.5% and the Activity [6] was “Active”. The Activity (SMS-KCNR [7]) was “Active”, the Activity [8] was 66.4% and the Activity [9] was 19.7%. For the same molecule, the Activity (SMS-KCNR [10]) was “Active”, the IC50 (SK-N-SH) was less than 2500 nM and the Activity (SMS-KCNR [11]) was “Active”. For the same molecule, the Activity (SMS-KCNR [12]) was “Active”, the Activity (SMS-KCNR [1]) was “Dose-dependent effect” and the Activity [13] was 18.8%. The Activity [14] was “Not Active”, the Activity (SMS-KCNR [15]) was “Active” and the Activity (SMS-KCNR [16]) was “Active”. The Activity (SMS-KCNR [17]) was “Active”, the Activity (SMS-KCNR [18]) was “Active” and the Activity [19] was 24.5%. For the same molecule, the Activity [20] was 7.3%, the Activity [21] was 26.3% and the Activity [22] was “Active”. The Activity (IMR-32) was “Dose-dependent effect” and the Activity (SMS-KCNR [23]) was “Active”.

Reference: ChEMBL document CHEMBL1137504, “Effect of indole ethyl isothiocyanates on proliferation, apoptosis, and MAPK signaling in neuroblastoma cell lines” (Bioorg Med Chem Lett, 2007)
